The values below come from ChEMBL document CHEMBL1139927, “A new class of nifuroxazide analogues: synthesis of 5-nitrothiophene derivatives with antimicrobial activity against multidrug-resistant Staphylococcus aureus” (2007).

The structures appear in SMILES notation. In brackets after ≈: the same amount, converted by molar mass.

Assay type in all cases: functional
The test system of assay [1] is Staphylococcus aureus. Put plainly: Antimicrobial activity against multidrug-resistant Staphylococcus aureus 3SP/R33 after 18 hrs by serial dilution test. Conditions: 3SP/R33, 18 h. Summed up: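 Broth twofold macro-dilution in Tryptic Soy Broth. Inoculum came from fresh cultures grown on plate count agar for 18 h at 35 °C and was adjusted to McFarland no. 1. Compound stocks were made in DMSO (2–5% in assay), with ethanol as co-solvent, and diluted in TSB. Tubes were incubated at 35 °C for 18 h. MIC = lowest concentration giving no visible growth; run in quadruplicate.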

In assay [2] the test system is Staphylococcus aureus. Description: Antimicrobial activity against Staphylococcus aureus ATCC 25923 after 18 hrs by serial dilution test. The following applies: ATCC 25923, 18 h. The essentials: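 Twofold broth macro-dilution in Tryptic Soy Broth. Inoculum taken from fresh 18 h, 35 °C cultures on plate count agar and adjusted to McFarland no. 1. Compounds prepared as DMSO stocks and diluted in TSB, with ethanol as co-solvent and 2–5% DMSO in the assay. Tubes incubated at 35 °C for 18 h and read visually. MIC is the lowest concentration giving complete growth inhibition; run in quadruplicate.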

Assay [3] concerns Staphylococcus aureus. Put plainly: Antimicrobial activity against multidrug-resistant Staphylococcus aureus 3SP/R33 […] after 24 hrs. The following applies: 3SP/R33, 24 h. The essentials:
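MBC: 10 µL was taken from each tube that stayed clear in the broth dilution MIC test. Each aliquot was spread over the whole surface of a Müller–Hinton agar plate, and plates were incubated at 35 °C for 24 h to read bactericidal concentration.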

The MIC is the least concentration at which growth counts as inhibited. Lower therefore signals a more susceptible organism. The MBC is the lowest tested concentration that kills the bacteria rather than only halting them. Low readings indicate greater bactericidal potency, high ones weaker bactericidal potency.

For `CCCCNc1ccc(C(=O)N/N=C/c2ccc([N+](=O)[O-])s2)cc1`, the MIC in assay [1] was 6.22 µg/mL (≈ 18 µM); in assay [2] it was ≤ 22.4 µM. Besides, the MBC in assay [3] is > 49.8 µg/mL.
The corresponding values for `O=C(N/N=C/c1ccc([N+](=O)[O-])s1)c1ccccc1` are 3.9 µg/mL (≈ 14.2 µM), ≤ 16.7 µM and ≥ 125 µg/mL.
The corresponding values for `O=C(N/N=C/c1ccc([N+](=O)[O-])s1)c1ccc(Cl)cc1` are 1.09 µg/mL (≈ 3.52 µM), ≤ 5.52 µM and 2.18 µg/mL (≈ 7.04 µM).
The corresponding values for `CCCCc1ccc(C(=O)N/N=C/c2ccc([N+](=O)[O-])s2)cc1` are 12.7 µg/mL (≈ 38.3 µM), ≤ 40.7 µM and > 50.8 µg/mL.
Turning to `CCc1ccc(C(=O)N/N=C/c2ccc([N+](=O)[O-])s2)cc1`, the MIC is 5.8 µg/mL (≈ 19.1 µM) in assay [1] and ≤ 22.2 µM in assay [2]. Further, the minimum bactericidal concentration (MBC) in assay [3] is > 92.8 µg/mL.
For `O=C(N/N=C/c1ccc([N+](=O)[O-])s1)c1ccc(Br)cc1`, the MIC in assay [1] is 0.63 µg/mL (≈ 1.78 µM); in assay [2] it was ≤ 2.12 µM. In assay [3], this molecule registered an MBC of 0.63 µg/mL (≈ 1.78 µM).
For `CCCOc1ccc(C(=O)N/N=C/c2ccc([N+](=O)[O-])s2)cc1`, in assay [2], the minimal inhibitory concentration (MIC) was ≤ 24.3 µM.
For `CC(=O)c1ccc(C(=O)N/N=C/c2ccc([N+](=O)[O-])s2)cc1`, the MIC was 0.11 µg/mL (≈ 0.347 µM) in assay [1] and ≤ 0.44 µM in assay [2]. Also, the MBC in assay [3] turned out to be 0.22 µg/mL (≈ 0.693 µM).
`O=C(N/N=C/c1ccc([N+](=O)[O-])s1)c1ccc(Cl)c(Cl)c1`: the values for the minimum inhibitory concentration (MIC) in assay [1] and in assay [2] were 0.63 µg/mL (≈ 1.83 µM) and ≤ 2.21 µM, respectively. The molecule further returned an MBC in assay [3] of 0.63 µg/mL (≈ 1.83 µM).
In the case of `O=C(N/N=C/c1ccc([N+](=O)[O-])s1)c1ccc(I)cc1`, the values for the MIC in assay [1] and in assay [2] were 5.55 µg/mL (≈ 13.8 µM) and ≤ 14 µM, respectively. In addition, in assay [3], the MBC was > 88.8 µg/mL.
The corresponding values for `CC(C)c1ccc(C(=O)N/N=C/c2ccc([N+](=O)[O-])s2)cc1` are 5.02 µg/mL (≈ 15.8 µM), ≤ 28.6 µM and > 40.2 µg/mL.
The corresponding values for `C=Cc1ccc(C(=O)N/N=C/c2ccc([N+](=O)[O-])s2)cc1` are 3.38 µg/mL (≈ 11.2 µM), ≤ 15.7 µM and > 54 µg/mL.
For `CCCc1ccc(C(=O)N/N=C/c2ccc([N+](=O)[O-])s2)cc1`, the results for the MIC in assay [1] and in assay [2] were 7.25 µg/mL (≈ 22.8 µM) and ≤ 36.5 µM, respectively. Further, in assay [3], the MBC was > 29 µg/mL.
The corresponding values for `CCCCOc1ccc(C(=O)N/N=C/c2ccc([N+](=O)[O-])s2)cc1` are 10.3 µg/mL (≈ 29.7 µM), ≤ 35.4 µM and > 41.2 µg/mL.
